Experimental data reported in PubChem BioAssay AID1496 (Sanford-Burnham Center for Chemical Genomics, 2009).
Out of some 220,000 compounds screened, about 990 (0.45%) were called active. What follows is part of a selection rich in actives, with near analogues and random picks from the rest. A number with no mark means an inactive call.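 Rule for the calls: active = inhibition over about 50% at 20 µM in the single-dose screen (limit read from the data); inactive = the rest.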

The compounds below were run against Runt-related transcription factor 1 (Homo sapiens) + Core-binding factor subunit beta (Homo sapiens) (UniProt Q01196+Q13951) (assay: inhibitors of RUNX1 Runt–CBFb binding, primary screen, biochemical, FRET, Cerulean-Runt, Venus-CBFb, uHTS (AID 1496;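 note: 0% = DMSO wells and 100% = excess unlabeled CBFb competitor control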)). Settings: Cerulean-Runt/Venus-CBFb FRET ratio 530/480, 1 h; at 20 µM; hits give high values.
Chain of Runt-related transcription factor 1 (Homo sapiens) + Core-binding factor subunit beta (Homo sapiens) (Q01196 whole entry, looked up, the tested form may be a part): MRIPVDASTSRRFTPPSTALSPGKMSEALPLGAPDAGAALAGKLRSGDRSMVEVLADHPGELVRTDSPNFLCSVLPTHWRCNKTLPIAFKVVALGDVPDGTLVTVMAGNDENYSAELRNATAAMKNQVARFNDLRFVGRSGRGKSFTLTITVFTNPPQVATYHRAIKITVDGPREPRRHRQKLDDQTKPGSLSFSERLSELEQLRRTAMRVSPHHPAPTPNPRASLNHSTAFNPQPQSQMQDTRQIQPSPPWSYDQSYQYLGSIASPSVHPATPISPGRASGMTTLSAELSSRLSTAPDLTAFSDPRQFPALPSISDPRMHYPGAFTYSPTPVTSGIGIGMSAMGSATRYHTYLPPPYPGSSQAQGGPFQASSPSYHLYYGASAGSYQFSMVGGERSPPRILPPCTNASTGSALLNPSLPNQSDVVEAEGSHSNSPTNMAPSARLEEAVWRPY
Chain of Runt-related transcription factor 1 (Homo sapiens) + Core-binding factor subunit beta (Homo sapiens) (Q13951 whole entry, looked up, the tested form may be a part): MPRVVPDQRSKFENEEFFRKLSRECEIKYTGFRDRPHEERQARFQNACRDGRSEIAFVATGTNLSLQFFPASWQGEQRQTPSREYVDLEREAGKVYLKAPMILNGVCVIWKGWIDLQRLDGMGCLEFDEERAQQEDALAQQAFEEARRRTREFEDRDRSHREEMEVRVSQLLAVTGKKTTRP
In short: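 Assay system: Cerulean-Runt domain fusion protein, energy donor; Signal: fluorescence energy transfer, 422 nm excitation, 530/480 nm emission; Timing: 1 h compound exposure, room temperature; Control set: unlabeled CBFb; Medium: Tris buffer pH 7.5 with salts and BSA; Compound: single test concentration of 20 µM, 1% DMSO final; Probe or stimulus: Venus-CBFb 100 nM.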
`O=C1CCCCC1C(=O)c1ccccc1` (configuration not stated) showed an inhibition of 1.7%.
With `Cc1onc(-c2c(Cl)cccc2Cl)c1C(=O)NNC(=O)c1c(-c2c(Cl)cccc2Cl)noc1C` the inhibition was 0.7%.
`COc1ccc(/C=C2\N=C3CCCN3C2=O)cc1` gave an inhibition of 1.1%.
With `CC(=O)Oc1ccc2c(C)c(CC(C)O)c(=O)oc2c1` (configuration not stated) the inhibition was 52.3% (active).
`Cc1cccn2c(=O)c3cc(C#N)c(=O)n(CCCN4CCOCC4)c3nc12` was tested, and the inhibition was 92.6% (active).
`Fc1cc(F)c2nc(Nc3nc4c(F)cccc4s3)sc2c1` showed an inhibition of 0.3%.
In the case of `O=C(Cc1cccc2ccccc12)NNC(=O)Nc1ccc(Cl)cc1`, the inhibition is reported as 1.3%.
`CC(=O)NNC(=O)c1csc(Cc2c(Cl)sc3ccc(Cl)cc23)n1` was tested, and the inhibition was 1.6%.
`O=C(NNc1cc(Cl)cc(Cl)c1)c1c(F)cccc1Cl` was tested, and the inhibition was 0.6%.
With `NC(=O)c1c(Nc2nc3c(F)cccc3s2)sc2c1CCCC2` the inhibition was 117% (active).
In the case of `O=C(O)c1ccccc1OCc1ccccc1Cl`, the inhibition is reported as 2.6%.
With `NNC(=O)c1cccc(COCC(F)(F)C(F)F)c1` the inhibition was -0.3%.
Work on `CC(C)(C)c1nnc(NC(=O)C2c3ccccc3Oc3ccccc32)s1` yielded an inhibition of 21%.
For `CCN(CC)C(=O)Oc1ccc(Br)cc1C(=O)Nc1ccc(F)c(Cl)c1`, the inhibition was 0.6%.
With `CCN1C(=O)/C(=C\N2CCN(c3ccccc3)CC2)SC1=S` the inhibition was -0.2%.
`O=C(O)c1ccccc1C(=O)Nc1ccccc1[N+](=O)[O-]` showed an inhibition of -1.2%.
For `COc1cccc2sc(Nc3nc(C)c(C(C)=O)s3)nc12`, the inhibition was 66.3% (active).
`CCCCN1CCNC1=S` was tested, and the inhibition was 0.1%.
In the case of `CCCn1c(=NC(C)=O)c(C(=O)OCC)cc2c(=O)n3ccccc3nc21`, the inhibition is reported as 101% (active).
For `O=C(NC1CCCCC1)C1c2ccccc2C(=O)N1Cc1ccco1` (configuration not stated), the inhibition was 1.8%.
`CCc1c(C)nc2c(-c3ccccc3)c(C)nn2c1Nc1ccc(NC(C)=O)cc1` was tested, and the inhibition was -2.4%.
In the case of `O=C(Nc1ccc(Cl)cc1)Nc1ccc(C(=O)N2CCOCC2)cc1`, the inhibition is reported as -0.4%.
For `COc1ccc2[nH]c(=S)cc(C)c2c1`, the inhibition was 30.9%.
With `COC(=O)Cn1c2ccc(C)cc2c2nc(C)sc21` the inhibition was 50.7% (active).
Compound `N#CC1=C(N)OC2=C(C(=O)CCC2)C1C1CC=CCC1` (configuration not stated) has an inhibition of -0.5%.
Compound `O=C(NCc1ccco1)c1cccn2c(=O)c3c4c(sc3nc12)CCCC4` has an inhibition of 12.3%.
Work on `Cc1ccc(S(=O)(=O)N(C)C)cc1NC(=O)COC(=O)C1COc2ccccc2O1` (configuration not stated) yielded an inhibition of -0.2%.
In the case of `CC(C)Sc1nnc([C@H](Cc2ccccc2)NC(=O)OC(C)(C)C)o1`, the inhibition is reported as 4.8%.
For `COCCCNC(=S)NC(=O)c1ccc([N+](=O)[O-])cc1`, the inhibition was 4.5%.
With `COC(=O)Cc1cc(=O)oc2c(C)c(O)ccc12` the inhibition was 19.3%.
`CCOC(=O)c1ccc(NC(=O)c2nc[nH]c2C(=O)N[C@@H](CCCCNC(=O)OC(C)(C)C)C(=O)OC(C)(C)C)cc1` gave an inhibition of -5.6%.
`O=C(NNS(=O)(=O)c1ccccc1)c1cnn(-c2ccc(Cl)cc2)c1C(F)(F)F` was tested, and the inhibition was 1.6%.
`COc1ccc(CNC(=O)C(Cc2ccccc2)n2cccc2)cc1` (configuration not stated) showed an inhibition of 1.1%.
`Brc1ccc(CSc2ccc(-c3ccco3)nn2)cc1` was tested, and the inhibition was 53.3% (active).
For `Clc1ccc(C[n+]2cc(-c3ccc(Cl)cc3)n3c2CCC3)cc1`, the inhibition was 0.1%.
Work on `COc1ccc(CCNC(=O)CCn2c(=O)c3ccccc3n(CC(=O)NCC3CCCO3)c2=O)cc1OC` (configuration not stated) yielded an inhibition of -1.8%.
In the case of `CCOC(=O)c1ccc(NC(=O)c2nc[nH]c2C(=O)NCc2ccccc2)cc1`, the inhibition is reported as 19.6%.
With `CCOc1cccc(/C=N/N2C(=O)CSC2=S)c1O` the inhibition was 51.1% (active).
In the case of `CNC(=O)c1cc2c(ccc3ccccc32)oc1=N`, the inhibition is reported as 108% (active).
With `Cc1ccc(C(=O)OC(C)CN2CCOCC2)cc1` (configuration not stated) the inhibition was 1.3%.
In the case of `COC(=O)c1noc(C)c1-c1ccnn1C(=O)c1ccc(Cl)cc1`, the inhibition is reported as 0%.
`OCCN1CCN(C(=S)c2ccc(-c3ccccc3)cc2)CC1` was tested, and the inhibition was 53.6% (active).
Work on `CN(C)CCCn1c(N)c(C#N)c2nc(C#N)c(C#N)nc21` yielded an inhibition of 42.7%.
With `Cc1cccc(N2C(=O)c3cccnc3C2=O)c1` the inhibition was -2.4%.
In the case of `CC(=O)c1sc(NC(=O)CCCOc2ccccc2C)nc1C`, the inhibition is reported as 0.4%.
Compound `Cc1ccc(-n2c(=O)c(C#N)cc3c(=O)n4ccccc4nc32)cc1C` has an inhibition of 19.9%.
`C=CCNC(=S)NNC(=O)c1cc(Cl)ccc1OC` gave an inhibition of 0.2%.
Work on `COC(=O)Cn1c(=NC(=O)c2cc(OC)c(OC)c(OC)c2)sc2cc(OC)ccc21` yielded an inhibition of -1.4%.
`CC(=O)Oc1ccc(NC(=O)CCC2CCCCC2)c(C(=O)O)c1` was tested, and the inhibition was -13.2%.
In the case of `O=C(NCc1ccco1)C1CCCN(S(=O)(=O)c2cnc[nH]2)C1` (configuration not stated), the inhibition is reported as 1.5%.
In the case of `Cc1cc(C)c(C#N)c(SCc2[nH]nc3c2C(c2ccccc2)C(C#N)=C(N)O3)n1` (configuration not stated), the inhibition is reported as -1.5%.
With `CCC(=O)Nc1c(S(=O)(=O)c2ccccc2)c2nc3ccccc3nc2n1Cc1ccccc1` the inhibition was 78.8% (active).
For `Cc1ccc(NS(=O)(=O)c2ccc(N/N=C/c3ccccc3OCC(=O)O)c([N+](=O)[O-])c2)c(C)c1`, the inhibition was -12.7%.
Compound `N/C(=N\OC(=O)Nc1ccccc1)c1ccno1` has an inhibition of 0.1%.
`Fc1ccc(COc2ccc(-c3nnco3)cc2)cc1` gave an inhibition of -1.3%.
Work on `COCCCn1c2nc3ccccc3nc2c2c(=O)n(Cc3ccc(Cl)cc3)c(C)nc21` yielded an inhibition of 0.1%.
`O=C(O)CCc1cccnc1` gave an inhibition of -0.7%.
For `N#CC1=C(N)N(c2ccccc2)C2=C(C(=O)CCC2)C1c1ccccc1` (configuration not stated), the inhibition was 6.6%.
Compound `Cc1cccn2c(=O)c3cc(C(=O)N4COCC4(C)C)n(C)c3nc12` has an inhibition of -1.7%.
In the case of `CC(=O)Nc1cc2ccc(OC(C)=O)cc2oc1=O`, the inhibition is reported as 86.5% (active).
In the case of `CCOc1ccc2sc(NS(=O)(=O)c3ccc(N)cc3)nc2c1`, the inhibition is reported as 0.7%.
`CC(C)C[C@H](CO)Nc1nc(N(C)c2cccc(Cl)c2)c2ncn(C(C)C)c2n1` showed an inhibition of -4.6%.
In the case of `CN1CCN(Cc2c(O)ccc3c2oc(=O)c2ccccc23)CC1`, the inhibition is reported as -1.7%.
For `CC(C)Cn1c(N)c(C(=O)NCc2cccs2)c2nc3ccccc3nc21`, the inhibition was 16.3%.
`Cc1ccc(S(=O)(=O)c2c(N)n(C)c3nc4ccccc4nc23)cc1` was tested, and the inhibition was 7.1%.
For `CCOC(=O)c1sc(=S)n(-c2cccc(OC)c2)c1N`, the inhibition was 34%.
Work on `CC(/C=C/c1ccco1)=N/NC(=O)C1COc2ccccc2O1` (configuration not stated) yielded an inhibition of 2.3%.
With `C#CCOCCOCCOCCNc1nc(N2CCN(C(=O)[C@H](CCC(=O)O)n3cc(C(N)CO)nn3)CC2)nc(N2CCN(C(=O)[C@H](CCCCN)n3cc(C(N)[C@H](C)CC)nn3)CC2)n1` (some centres not stated) the inhibition was 0.2%.
With `S=C(NNC(=S)NC1CC2CCC1C2)NC1CC2C=CC1C2` (configuration not stated) the inhibition was 11.8%.
For `CNC(=S)NNC(=O)c1ccc(N(C)C)cc1`, the inhibition was 1.6%.
`Cc1ccc2nc(NCCCNC(=O)c3cnccn3)c(C#N)cc2c1` gave an inhibition of 21.2%.
In the case of `CCOC(=O)N1CCN(C(=O)c2cc3c(ccc4ccccc43)oc2=O)CC1`, the inhibition is reported as 2.5%.
Work on `O=[N+]([O-])c1cccc(-c2nnc3c4ccccc4c4ccccc4n23)c1` yielded an inhibition of 4.4%.
Work on `CCN(CC)CCn1c2ccc(Cl)cc2c2nc(C)sc21` yielded an inhibition of 0.5%.
`Cn1c(CC2Sc3ccccc3NC2=O)nnc1SCC(=O)c1ccc(Cl)cc1` (configuration not stated) was tested, and the inhibition was 1.9%.
`COc1ccc(CCn2c(=N)c(C(=O)NCc3ccco3)cc3c(=O)n4cccc(C)c4nc32)cc1` was tested, and the inhibition was 107% (active).
`COc1ccc(Cl)cc1C(=O)NNC(=O)c1nc2nc(C)cc(C)n2n1` showed an inhibition of -0.8%.
In the case of `N#Cc1c(N)n(CCOC(=O)c2ccc(Cl)cc2)c2nc3ccccc3nc12`, the inhibition is reported as 59% (active).
`Cc1cc(F)ccc1S(=O)(=O)Nc1ncnc2scc(-c3ccc(F)cc3)c12` was tested, and the inhibition was 66.8% (active).
Compound `CCN(CC)S(=O)(=O)c1ccc(N2CCOCC2)c(C(=O)O)c1` has an inhibition of 1%.
With `O=C(O)/C=C/c1ccc2c(c1)OCCO2` the inhibition was 1.9%.
In the case of `COC(=O)c1ccc(COc2cc([N+](=O)[O-])cc3cccnc23)cc1`, the inhibition is reported as -0.8%.
`CC1CCN(c2c(NCc3ccc(C(=O)NCc4ccccc4)cc3)c(=O)c2=O)CC1` showed an inhibition of 0.6%.
With `COCc1cc(=O)oc2cc(NS(=O)(=O)c3ccc(C)cc3)ccc12` the inhibition was 58.8% (active).
For `CCCCN(CCCC)CC(O)Cn1c2ccccc2c(=O)c2ccccc21` (configuration not stated), the inhibition was 80.3% (active).
`Cc1nc(C(=O)Nc2ccc(Cl)cc2)sc1C1(C)CC(c2ccccc2)=NO1` (configuration not stated) showed an inhibition of 1.9%.
For `Cc1ccnc(N2C(=O)c3ccccc3C2Nc2ccc3c(c2)OCCO3)c1` (configuration not stated), the inhibition was 1.5%.
In the case of `CCCCCCc1cc2cc(-c3nnc(-c4ccccc4)o3)c(=O)oc2cc1O`, the inhibition is reported as 84.6% (active).
With `CCN1/C(=C/C(=S)Nc2ccccc2)Sc2ccccc21` the inhibition was 59.1% (active).
In the case of `COc1cc(COCC(O)CN2CCN(Cc3ccc4c(c3)OCO4)CC2)cc(OC)c1OC` (configuration not stated), the inhibition is reported as -1%.
In the case of `COc1c(O)ccc2c1CN1CCc3cc4c(cc3C1C2)OCO4` (configuration not stated), the inhibition is reported as 66.6% (active).
`O=C(NC(c1ccccc1)c1ccccc1)N1CCN(CCO)CC1` showed an inhibition of -1.2%.
Compound `O=C(Oc1ccccc1)Oc1ccc2c(c1)oc(=O)c1ccccc12` has an inhibition of -1%.
Compound `NC(=O)C1(C(N)=O)OC1c1ccc(Cl)cc1Cl` (configuration not stated) has an inhibition of 0.4%.
Work on `CCC(=O)/C=C1\Sc2ccccc2N1CC` yielded an inhibition of 1.3%.
For `COc1ccc(C(=O)C2CCCN(C(=O)c3cnsn3)C2)c(C)c1` (configuration not stated), the inhibition was -0.7%.
With `Cc1ccc(/C=C(\C#N)C(=O)Nc2cccc3ncccc23)o1` the inhibition was 125% (active).
